Results taken from ChEMBL document CHEMBL1148492, “Synthesis and structure-activity relationship study of potent cytotoxic analogues of the marine alkaloid Lamellarin D” (2006).
Calls of active or inactive are those of the source. The calls are words filed in the database; no cut-off is given here.

Experiments:
A549 [1] = assay: Antiproliferative activity against human A549 cell line after 72 hrs by SRB assay; assay type: functional; conditions: A549, 72 h
Outline: (§1)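 Cells seeded at 5×10³/well in RPMI and allowed to attach in drug-free medium for 18 h. Compounds were added in DMSO/H2O (3:7) and exposure was continuous for 72 h. Cells were then fixed with cold 50% TCA for 60 min at 4°C, stained with 0.4% SRB in 1% acetic acid for 10 min at room temperature, solubilized in Tris, and OD was read at 490 nm. GI50 was derived from 100×[(T−T0)/(C−T0)]=50.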

HT-29 [2] = assay: Antiproliferative activity against human HT29 cell line after 72 hrs by SRB assay; assay type: functional; conditions: HT-29, 72 h; outline: as §1
MDA-MB-231 [3] = assay: Antiproliferative activity against human MDA-MB-231 cell line after 72 hrs by SRB assay; assay type: functional; conditions: MDA-MB-231, 72 h; outline: as §1
HT-29 [4] = assay: Antiproliferative activity against human HT29 cell line after 72 hrs by SRB assay at 10 ug/mL; assay type: functional, cell-based
A549 [5] = assay: Antiproliferative activity against human A549 cell line after 72 hrs by SRB assay at 10 ug/mL; assay type: functional, cell-based
MDA-MB-231 [6] = assay: Antiproliferative activity against human MDA-MB-231 cell line after 72 hrs by SRB assay at 10 ug/mL; assay type: functional, cell-based

GI50 (A549 [1]) [µM] | GI50 (HT-29 [2]) [µM] | GI50 (MDA-MB-231 [3]) [µM] | Compound | Activity (HT-29 [4]) | Activity (A549 [5]) | Activity (MDA-MB-231 [6])
7.1 | 8.1 | 7.5 | COC(=O)c1c(-c2ccc(O)c(OC)c2)c(-c2ccc(O)c(OC)c2)c2c3cc(OC)c(O)cc3ccn12 |  |  | 
10.9 | 23.9 | 11.2 | COC(=O)c1cc(-c2ccc(O)c(OC)c2)c2c3cc(OC)c(O)cc3ccn12 |  |  | 
14.2 | 18 | 22.3 | COC(=O)c1cc(-c2ccc(O)c(OC)c2)c2n1CCc1cc(O)c(OC)cc1-2 |  |  | 
0.81 | 1 | 0.98 | COC(=O)c1c(-c2ccc(OC)c(OC)c2)c(-c2ccc(OC)c(OC)c2)c2n1CCc1cc(OC(C)C)c(OC)cc1-2 |  |  | 
20.8 |  | 10.6 | COC(=O)c1c(-c2ccc(O)cc2O)c(-c2cccc(O)c2)c2c3cc(OC)c(O)cc3ccn12 | inactive |  | 
 |  |  | COC(=O)c1c(-c2ccc(OC)c(OC)c2)c(-c2ccc(OC)c(OC)c2)c2c3cc(OC)c(O)cc3ccn12 | inactive | inactive | inactive
0.45 | 7.9 | 0.71 | COC(=O)c1c(-c2cc(OC)c(O)cc2O)c(-c2ccc(O)c(OC)c2)c2c3cc(OC)c(O)cc3ccn12 |  |  | 
 |  | 13.7 | COC(=O)c1c(-c2ccc(N(C)C)cc2)c(-c2ccc(N(C)C)cc2)c2n1CCc1cc(O)c(OC)cc1-2 | inactive | inactive | 
 |  |  | COC(=O)c1cc(-c2ccc(N(C)C)cc2)c2n1CCc1cc(O)c(OC)cc1-2 | inactive | inactive | inactive
 |  |  | COC(=O)c1cc(-c2ccc(N(C)C)cc2)c2n1CCc1cc(OC(C)C)c(OC)cc1-2 | inactive | inactive | inactive
20.4 |  | 19.7 | COC(=O)c1c(-c2cccs2)c(-c2cccs2)c2c3cc(OC)c(O)cc3ccn12 | inactive |  | 
 |  |  | COC(=O)c1c(-c2cccs2)c(-c2cccs2)c2n1CCc1cc(OC(C)C)c(OC)cc1-2 | inactive | inactive | inactive
 |  |  | COC(=O)c1c(-c2ccc(OC(F)(F)F)cc2)c(-c2ccc(OC(F)(F)F)cc2)c2c3cc(OC)c(O)cc3ccn12 | inactive | inactive | inactive
 |  | 26.3 | COC(=O)c1cc(-c2cccs2)c2c3cc(OC)c(O)cc3ccn12 | inactive | inactive | 
 |  |  | COC(=O)c1c(-c2ccc(O)cc2)c(-c2ccc(O)cc2)c2n1CCc1cc(O)c(OC)cc1-2 | inactive | inactive | inactive
 |  |  | COC(=O)c1c(-c2ccc(OC)c(OC)c2)c(-c2ccc(O)c(OC)c2)c2c3cc(OC)c(O)cc3ccn12 | inactive | inactive | inactive
 | 8.9 | 18.3 | COC(=O)c1c(-c2cccc([N+](=O)[O-])c2)c(-c2cccc([N+](=O)[O-])c2)c2c3cc(OC)c(O)cc3ccn12 |  | inactive | 
8.9 |  | 7.6 | COC(=O)c1c(-c2cc(OC)c(O)cc2OC)c(-c2ccc(O)c(OC)c2)c2n1CCc1cc(O)c(OC)cc1-2 | inactive |  | 
 |  |  | COC(=O)c1c(-c2ccc(OC(F)(F)F)cc2)c(-c2ccc(OC(F)(F)F)cc2)c2n1CCc1cc(O)c(OC)cc1-2 | inactive | inactive | inactive
 |  | 12.7 | COC(=O)c1cc(-c2cc(OC)ccc2OC)c2n1CCc1cc(O)c(OC)cc1-2 | inactive | inactive | 
14.7 |  | 15.7 | COC(=O)c1c(-c2ccc(OC)c(OC)c2O)c(-c2cccc(O)c2)c2n1CCc1cc(O)c(OC)cc1-2 | inactive |  | 
11.2 |  | 7.7 | COC(=O)c1c(-c2ccc(OC)c(OC)c2)c(-c2ccc(OC)c(OC)c2)c2n1CCc1cc(O)c(OC)cc1-2 | inactive |  | 
9.2 | 10.3 | 14.4 | COC(=O)c1c(-c2ccc(OC)cc2)c(-c2ccc(OC)cc2)c2n1CCc1cc(O)c(OC)cc1-2 |  |  | 

GI50 (A549 [1]) [µM] | GI50 (HT-29 [2]) [µM] | GI50 (MDA-MB-231 [3]) [µM] | Compound | Activity (HT-29 [4]) | Activity (A549 [5]) | Activity (MDA-MB-231 [6])
9.8 | 10.1 | 15 | COC(=O)c1c(-c2ccc(O)cc2)c(-c2ccc(O)c(OC)c2)c2c3cc(OC)c(O)cc3ccn12 |  |  | 
 |  |  | COC(=O)c1cc(-c2cc(OC)c(OC)c(OC)c2)c2c3cc(OC)c(O)cc3ccn12 | inactive | inactive | inactive
 | 13.6 |  | COC(=O)c1c(-c2cc(OC)c(OC(C)C)cc2OC(C)C)c(-c2ccc(OC(C)C)c(OC)c2)c2c3cc(OC)c(OC(C)C)cc3ccn12 |  | inactive | inactive
14.3 |  | 8.5 | COC(=O)c1c(-c2ccc(O)c(OC)c2)c(-c2ccc(O)c(OC)c2)c2n1CCc1cc(O)c(OC)cc1-2 | inactive |  | 
18 | 11.3 | 10.1 | COC(=O)c1c(-c2cccc([N+](=O)[O-])c2)c(-c2cccc([N+](=O)[O-])c2)c2n1CCc1cc(O)c(OC)cc1-2 |  |  | 
14.7 | 6.9 | 7.1 | COC(=O)c1c(-c2ccc(O)c(OC)c2)c(-c2ccc(O)c(OC)c2)c2n1CCc1cc(OC(C)C)c(OC)cc1-2 |  |  | 
 | 9.7 | 9.9 | COC(=O)c1c(-c2ccc(OC)cc2)c(-c2ccc(OC)cc2)c2c3cc(OC)c(O)cc3ccn12 |  | inactive | 
 |  |  | COC(=O)c1c(-c2cc(OC)c(OC(C)C)cc2OC(C)C)c(-c2ccc(OC(C)C)c(OC)c2)c2n1CCc1cc(OC(C)C)c(OC)cc1-2 | inactive | inactive | inactive
13.3 |  | 19.9 | COC(=O)c1cc(-c2cc(OC)ccc2OC)c2c3cc(OC)c(O)cc3ccn12 | inactive |  | 
3.5 | 9.8 | 4.1 | COC(=O)c1c(-c2ccc(O)cc2)c(-c2ccc(O)cc2)c2c3cc(OC)c(O)cc3ccn12 |  |  | 
6.3 | 18.4 | 7.2 | COC(=O)c1c(-c2cccc(O)c2)c(-c2cccc(O)c2)c2c3cc(OC)c(O)cc3ccn12 |  |  | 
 |  |  | COC(=O)c1cc(-c2cc(OC)c(OC)c(OC)c2)c2n1CCc1cc(OC(C)C)c(OC)cc1-2 | inactive | inactive | inactive
5 | 17.1 | 3.1 | COC(=O)c1c(-c2cc(OC)c(O)cc2O)c(-c2ccc(O)c(OC)c2)c2n1CCc1cc(O)c(OC)cc1-2 |  |  | 
 |  |  | COC(=O)c1c(-c2ccc(O)cc2O)c(-c2cccc(O)c2)c2n1CCc1cc(O)c(OC)cc1-2 | inactive | inactive | inactive
67.9 | 34 |  | COC(=O)c1c(-c2cc(OC)c(OC)c(OC)c2)c(-c2cc(OC)c(OC)c(OC)c2)c2n1CCc1cc(OC(C)C)c(OC)cc1-2 |  |  | inactive
 |  |  | COC(=O)c1c(-c2cc(OC)c(OC)c(OC)c2)c(-c2cc(OC)c(OC)c(OC)c2)c2c3cc(OC)c(O)cc3ccn12 | inactive | inactive | inactive
13.7 | 8.4 | 10.5 | COC(=O)c1c(-c2cc(O)c(O)cc2O)c(-c2cc(OC)ccc2OC)c2n1CCc1cc(O)c(OC)cc1-2 |  |  | 
4.7 | 7.1 | 3.2 | COC(=O)c1c(-c2cc(O)c(O)cc2O)c(-c2cc(OC)ccc2OC)c2c3cc(OC)c(O)cc3ccn12 |  |  | 
20.3 | 18.1 | 19 | COC(=O)c1cc(-c2ccc(O)c(OC)c2)c2n1CCc1cc(OC(C)C)c(OC)cc1-2 |  |  | 
 |  |  | COC(=O)c1c(-c2cccs2)c(-c2cccs2)c2c3cc(OC)c(OC(C)C)cc3ccn12 | inactive | inactive | inactive
 |  |  | COC(=O)c1cc(-c2ccc(OC(C)C)c(OC)c2)c2n1CCc1cc(OC(C)C)c(OC)cc1-2 | inactive | inactive | inactive
 |  |  | COC(=O)c1c(-c2cc(OC)c(O)cc2OC)c(-c2ccc(O)c(OC)c2)c2c3cc(OC)c(O)cc3ccn12 | inactive | inactive | inactive

Compound | GI50 (A549 [1]) [µM] | GI50 (HT-29 [2]) [µM] | GI50 (MDA-MB-231 [3]) [µM] | Activity (HT-29 [4]) | Activity (A549 [5]) | Activity (MDA-MB-231 [6])
COc1cc(-c2c3c4cc(OC)c(O)cc4oc(=O)c3n3ccc4cc(O)c(OC)cc4c23)ccc1O [LAMELLARIN D] | 0.2 | 5.1 | 0.25 |  |  | 
